Data taken from ChEMBL document CHEMBL5329172, “Chloroacetamide fragment library screening identifies new scaffolds for covalent inhibition of the TEAD·YAP1 interaction” (RSC Med Chem, 2023).
The source made the active and inactive calls. The calls are words filed in the database; no cut-off is given here.

What was measured:
YAP1-TEAD4 [1] = target: T1, YAP1-TEAD4 (Homo sapiens, UniProt Q15561); test: Inhibition of GST-tagged TEAD4 (217 to 434 residues) (unknown origin) expressed in Escherichia coli BL21 (DE3) cells/FAM-labelled YAP1 (60 to 99 residues)(unknown origin) protein-protein interaction preincubated for 24 hrs at 4 degree C with TEAD4 followed by fluorescent labelled YAP1 addition by fluorescence polarization assay
T1 sequence (P46937 whole entry, the tested form may be a part): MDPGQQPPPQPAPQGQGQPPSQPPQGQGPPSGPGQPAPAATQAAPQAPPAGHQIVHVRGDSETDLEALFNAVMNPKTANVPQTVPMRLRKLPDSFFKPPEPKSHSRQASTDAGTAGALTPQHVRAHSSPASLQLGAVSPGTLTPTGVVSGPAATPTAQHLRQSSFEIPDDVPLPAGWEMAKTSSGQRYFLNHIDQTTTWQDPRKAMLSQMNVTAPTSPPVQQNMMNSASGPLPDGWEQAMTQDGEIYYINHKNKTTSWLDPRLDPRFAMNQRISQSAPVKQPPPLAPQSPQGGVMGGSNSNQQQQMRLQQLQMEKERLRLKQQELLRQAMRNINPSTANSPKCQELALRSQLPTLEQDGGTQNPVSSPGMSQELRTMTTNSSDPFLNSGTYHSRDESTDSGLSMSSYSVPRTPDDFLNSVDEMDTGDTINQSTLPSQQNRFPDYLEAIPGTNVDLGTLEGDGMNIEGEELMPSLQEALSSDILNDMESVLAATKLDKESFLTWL
T1 sequence (Q15561 whole entry, the tested form may be a part): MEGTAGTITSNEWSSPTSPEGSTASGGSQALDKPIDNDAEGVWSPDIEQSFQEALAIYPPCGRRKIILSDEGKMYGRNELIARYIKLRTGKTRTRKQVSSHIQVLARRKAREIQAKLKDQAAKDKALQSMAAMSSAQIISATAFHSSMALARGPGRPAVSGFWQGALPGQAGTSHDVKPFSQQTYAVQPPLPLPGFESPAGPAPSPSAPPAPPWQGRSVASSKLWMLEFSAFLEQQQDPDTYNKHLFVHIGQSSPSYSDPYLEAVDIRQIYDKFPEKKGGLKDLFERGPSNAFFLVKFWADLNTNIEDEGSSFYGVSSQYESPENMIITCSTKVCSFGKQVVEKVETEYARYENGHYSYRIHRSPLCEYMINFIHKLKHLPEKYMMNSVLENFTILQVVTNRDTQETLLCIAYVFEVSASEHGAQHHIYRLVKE
In short: (§1)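 FP: 64 nM TEAD4, TEAD4C367S, TEAD2 or TEAD3, or 250 nM TEAD1, was preincubated with compound for 24 h at 4 °C in PBS with 0.01% Triton X-100. FAM-YAP1 60–99 peptide (disulfide-crosslinked) was then added at 16 nM final. Polarization was read at ex 485/em 535 nm. Percent inhibition was taken relative to no-compound and no-protein controls. The single-point primary screen used 50 μM.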

[2] = target: T2, YAP1-TEAD4 (Homo sapiens) (UniProt P46937+Q15561); test: Inhibition of GST-tagged TEAD4 (217 to 434 residues) (unknown origin) expressed in Escherichia coli BL21 (DE3) cells/FAM-labelled YAP1 (60 to 99 residues)(unknown origin) protein-protein interaction assessed as maximum inhibition at 50 uM preincubated for 24 hrs at 4 degree C with TEAD4 followed by fluorescent labelled YAP1 addition by fluorescence polarization assay; in short: as §1
[3] = (§2) Inhibition of GST-tagged TEAD4 C367S mutant (unknown origin) expressed in Escherichia coli BL21 (DE3) cells/FAM-labelled YAP1 (60 to 99 residues)(unknown origin) protein-protein interaction preincubated for 24 hrs at 4 degree C with TEAD4 C367S mutant followed by fluorescent labelled YAP1 addition by fluorescence polarization assay; set-up: species or system Homo sapiens; in short: as §1
S2 = test: Inhibition of uPAR (unknown origin) expressed in S2 cells/FAM-labelled alpha-helical peptide AE-147 (unknown origin) protein-protein interaction preincubated for 24 hrs at 4 degree C with uPAR followed by fluorescent labelled AE-147 addition by fluorescence polarization assay; conditions: Homo sapiens
In short: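 Counter-screen FP: 250 nM uPAR lacking the GPI anchor (from S2 cells) was preincubated with compound for 24 h at 4 °C in PBS with 0.01% Triton X-100. AE-147-FAM peptide was then added at 100 nM final and polarization read at ex 485/em 535 nm.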

[4] = target: T2, YAP1-TEAD4 (Homo sapiens); test: Covalent inhibition of GST-tagged TEAD4 (217 to 434 residues) (unknown origin) expressed in Escherichia coli BL21 (DE3) cells/FAM-labelled YAP1 (60 to 99 residues)(unknown origin) protein-protein interaction assessed as protein-compound adduct formation at 100 uM incubated for 24 hrs at 4 degree C followed by mass spectrometry analysis
In short: (§3)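 Intact-protein MS: 2.5 μM protein (TEAD4 217–434 with GST cleaved, TEAD4C367S, TEAD1 209–426, TEAD2 217–447 or TEAD3 210–427) incubated with 100 μM compound in PBS for 24 h at 4 °C. Samples were centrifuged to remove precipitate, desalted on a C3 reverse-phase column with a water/acetonitrile 0.1% formic acid gradient, and masses were read by Q-TOF. Adduct peaks were reported as percent.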

Homo sapiens [5] = organism: Homo sapiens; test: as §2; in short: as §1
YAP1-TEAD4 [6] = target: T1, YAP1-TEAD4; test: Inhibition of GST-tagged TEAD4 (217 to 434 residues) (unknown origin) expressed in Escherichia coli BL21 (DE3) cells/FAM-labelled YAP1 (60 to 99 residues)(unknown origin) protein-protein interaction preincubated for 6 hrs at 4 degree C with TEAD4 followed by fluorescent labelled YAP1 addition by fluorescence polarization assay
In short: (§4)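 Time-course FP: 64 nM TEAD4 was preincubated with varying compound concentrations for 0.5, 6, 24 or 48 h at 4 °C in PBS with 0.01% Triton X-100. 16 nM FAM-YAP1 60–99 peptide was then added and polarization read at 485/535 nm, n = 2. Inhibition was taken relative to no-compound and no-protein controls.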

YAP1-TEAD4 [7] = target: T1, YAP1-TEAD4; test: Inhibition of GST-tagged TEAD4 (217 to 434 residues) (unknown origin) expressed in Escherichia coli BL21 (DE3) cells/FAM-labelled YAP1 (60 to 99 residues)(unknown origin) protein-protein interaction preincubated for 48 hrs at 4 degree C with TEAD4 followed by fluorescent labelled YAP1 addition by fluorescence polarization assay; in short: as §4
[8] = target: T2, YAP1-TEAD4 (Homo sapiens); test: Inhibition of GST-tagged TEAD4 (217 to 434 residues) (unknown origin) expressed in Escherichia coli BL21 (DE3) cells/FAM-labelled YAP1 (60 to 99 residues)(unknown origin) protein-protein interaction assessed maximum inhibition preincubated for 6 hrs at 4 degree C with TEAD4 followed by fluorescent labelled YAP1 addition by fluorescence polarization assay; in short: as §4
[9] = target: T2, YAP1-TEAD4 (Homo sapiens); test: Inhibition of GST-tagged TEAD4 (217 to 434 residues) (unknown origin) expressed in Escherichia coli BL21 (DE3) cells/FAM-labelled YAP1 (60 to 99 residues)(unknown origin) protein-protein interaction assessed maximum inhibition preincubated for 48 hrs at 4 degree C with TEAD4 followed by fluorescent labelled YAP1 addition by fluorescence polarization assay; in short: as §4
[10] = target: T2, YAP1-TEAD4 (Homo sapiens); test: Covalent inhibition of GST-tagged TEAD4 (217 to 434 residues) (unknown origin) expressed in Escherichia coli BL21 (DE3) cells/FAM-labelled YAP1 (60 to 99 residues)(unknown origin) protein-protein interaction assessed as protein-compound adduct formation by second order rate constant, kinact/ki ratio at 100 uM incubated for 0.5 to 6 hrs at 4 degree C followed by mass spectrometry analysis; conditions: time 0.5-6 hrs
In short: (§5)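 Kinetics by MS: 2.5 μM TEAD4 was incubated at 4 °C with 3.1–100 μM compound. Aliquots were quenched with 0.1 M formic acid at set times from 0.5 h upward and analysed by whole-protein MS. Adduct relative to unreacted protein was fit to 100×(1−e^(−kobs·t)) to give kobs. kobs versus concentration was fit hyperbolically for kinact and KI, or linearly for kinact/KI where no plateau was reached.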

TEAD2-YAP1 = TEAD2-YAP1 (Homo sapiens, UniProt Q15562); test: (§6) Inhibition of TEAD2 (217 to 447 residues) (unknown origin) expressed in Escherichia coli BL21 (DE3) cells/FAM-labelled YAP1 (60 to 99 residues)(unknown origin) protein-protein interaction preincubated for 24 hrs at 4 degree C with compound followed by fluorescent labelled YAP1 addition by fluorescence polarization assay; in short: as §1
Sequence of TEAD2-YAP1 (P46937 whole entry, the tested form may be a part): as the sequence (P46937 whole entry, the tested form may be a part) above
Sequence of TEAD2-YAP1 (Q15562 whole entry, the tested form may be a part): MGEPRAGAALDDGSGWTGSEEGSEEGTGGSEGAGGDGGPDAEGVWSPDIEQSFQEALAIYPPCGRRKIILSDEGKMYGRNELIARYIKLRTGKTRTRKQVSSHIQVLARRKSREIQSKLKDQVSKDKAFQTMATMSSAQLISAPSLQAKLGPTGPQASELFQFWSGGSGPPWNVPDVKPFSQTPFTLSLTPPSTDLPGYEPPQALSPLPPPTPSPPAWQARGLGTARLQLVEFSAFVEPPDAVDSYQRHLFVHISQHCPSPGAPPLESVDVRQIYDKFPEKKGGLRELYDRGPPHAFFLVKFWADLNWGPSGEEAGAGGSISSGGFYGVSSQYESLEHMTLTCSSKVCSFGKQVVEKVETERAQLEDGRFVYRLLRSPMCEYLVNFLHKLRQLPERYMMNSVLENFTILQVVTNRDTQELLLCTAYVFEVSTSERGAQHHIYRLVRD

[11] = target: T3, TEAD2-YAP1 (Homo sapiens) (UniProt P46937+Q15562); test: Inhibition of TEAD2 (217 to 447 residues) (unknown origin) expressed in Escherichia coli BL21 (DE3) cells/FAM-labelled YAP1 (60 to 99 residues)(unknown origin) protein-protein interaction assessed as maximum inhibition at 50 uM preincubated for 24 hrs at 4 degree C with compound followed by fluorescent labelled YAP1 addition by fluorescence polarization assay; in short: as §1
T3 sequence (P46937 whole entry, looked up, the tested form may be a part): as the sequence (P46937 whole entry, the tested form may be a part) above
T3 sequence (Q15562 whole entry, looked up, the tested form may be a part): as the sequence (Q15562 whole entry, the tested form may be a part) above

[12] = target: TEAD3-YAP1 (Homo sapiens) (UniProt P46937+Q99594); test: Inhibition of TEAD3 (210 to 427 residues) (unknown origin) expressed in Escherichia coli BL21 (DE3) cells/FAM-labelled YAP1 (60 to 99 residues)(unknown origin) protein-protein interaction preincubated for 24 hrs at 4 degree C with compound followed by fluorescent labelled YAP1 addition by fluorescence polarization assay; in short: as §1
Sequence of TEAD3-YAP1 (Homo sapiens) (P46937 whole entry, looked up, the tested form may be a part): as the sequence (P46937 whole entry, the tested form may be a part) above
Sequence of TEAD3-YAP1 (Homo sapiens) (Q99594 whole entry, looked up, the tested form may be a part): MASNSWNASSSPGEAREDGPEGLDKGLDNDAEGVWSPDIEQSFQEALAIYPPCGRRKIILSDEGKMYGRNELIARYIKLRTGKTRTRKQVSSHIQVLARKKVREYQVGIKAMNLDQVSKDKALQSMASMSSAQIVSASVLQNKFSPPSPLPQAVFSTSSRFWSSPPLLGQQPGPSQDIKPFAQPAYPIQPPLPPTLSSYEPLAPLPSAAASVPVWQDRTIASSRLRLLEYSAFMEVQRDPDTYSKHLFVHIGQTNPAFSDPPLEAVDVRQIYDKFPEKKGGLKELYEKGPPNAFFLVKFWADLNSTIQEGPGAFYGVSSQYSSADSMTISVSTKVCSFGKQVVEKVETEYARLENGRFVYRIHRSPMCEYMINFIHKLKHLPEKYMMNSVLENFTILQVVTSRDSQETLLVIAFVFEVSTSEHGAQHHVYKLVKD

[13] = target: T4, Transcriptional coactivator YAP1/Transcriptional enhancer factor TEF-1 (Homo sapiens) (UniProt P46937+P28347); test: Covalent inhibition of TEAD1 (209 to 426 residues) (unknown origin) expressed in Escherichia coli BL21 (DE3) cells/FAM-labelled YAP1 (60 to 99 residues)(unknown origin) protein-protein interaction assessed as protein-compound adduct formation at 100 uM incubated for 24 hrs at 4 degree C followed by mass spectrometry analysis; in short: as §3
T4 sequence (P28347 whole entry, looked up, the tested form may be a part): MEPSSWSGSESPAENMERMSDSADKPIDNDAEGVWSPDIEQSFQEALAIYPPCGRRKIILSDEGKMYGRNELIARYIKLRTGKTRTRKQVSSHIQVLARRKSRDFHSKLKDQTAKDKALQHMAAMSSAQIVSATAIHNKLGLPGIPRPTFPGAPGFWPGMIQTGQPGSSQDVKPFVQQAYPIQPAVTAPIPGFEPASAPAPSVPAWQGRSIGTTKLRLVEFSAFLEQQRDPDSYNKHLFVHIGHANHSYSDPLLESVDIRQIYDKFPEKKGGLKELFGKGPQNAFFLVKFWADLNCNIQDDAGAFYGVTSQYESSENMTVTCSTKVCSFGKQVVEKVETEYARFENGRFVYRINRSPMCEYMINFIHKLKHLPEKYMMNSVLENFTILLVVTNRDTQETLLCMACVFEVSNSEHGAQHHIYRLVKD
T4 sequence (P46937 whole entry, looked up, the tested form may be a part): as the sequence (P46937 whole entry, the tested form may be a part) above

Homo sapiens [14] = organism: Homo sapiens; test: Covalent inhibition of GST-tagged TEAD4 C367S mutant (unknown origin) expressed in Escherichia coli BL21 (DE3)/FAM-labelled YAP1 (60 to 99 residues)(unknown origin) protein-protein interaction assessed as protein-compound adduct formation at 100 uM incubated for 24 hrs at 4 degree C followed by mass spectrometry analysis; in short: as §3
[15] = target: Transcriptional coactivator YAP1/Transcriptional enhancer factor TEF-1 (Homo sapiens, UniProt P28347); test: (§7) Inhibition of TEAD1 (209 to 426 residues) (unknown origin) expressed in Escherichia coli BL21 (DE3) cells/FAM-labelled YAP1 (60 to 99 residues)(unknown origin) protein-protein interaction preincubated for 24 hrs at 4 degree C with compound followed by fluorescent labelled YAP1 addition by fluorescence polarization assay; in short: as §1
Sequence of Transcriptional coactivator YAP1/Transcriptional enhancer factor TEF-1 (P46937 whole entry, the tested form may be a part): as above
Sequence of Transcriptional coactivator YAP1/Transcriptional enhancer factor TEF-1 (P28347 whole entry, the tested form may be a part): as the sequence (P28347 whole entry, looked up, the tested form may be a part) above

[16] = target: T2, YAP1-TEAD4 (Homo sapiens); test: Covalent inhibition of GST-tagged TEAD4 (217 to 434 residues) (unknown origin) expressed in Escherichia coli BL21 (DE3) cells/FAM-labelled YAP1 (60 to 99 residues)(unknown origin) protein-protein interaction assessed as second protein-compound adduct formation at 100 uM incubated for 24 hrs at 4 degree C followed by mass spectrometry analysis; in short: as §3
[17] = target: T2, YAP1-TEAD4 (Homo sapiens); test: Covalent inhibition of GST-tagged TEAD4 (217 to 434 residues) (unknown origin) expressed in Escherichia coli BL21 (DE3) cells/FAM-labelled YAP1 (60 to 99 residues)(unknown origin) protein-protein interaction assessed as additional protein-compound adduct formation at 100 uM incubated for 24 hrs at 4 degree C followed by mass spectrometry analysis; in short: as §3
YAP1-TEAD4 [18] = target: T1, YAP1-TEAD4; test: Inhibition of GST-tagged TEAD4 (217 to 434 residues) (unknown origin) expressed in Escherichia coli BL21 (DE3) cells/FAM-labelled YAP1 (60 to 99 residues)(unknown origin) protein-protein interaction preincubated for 0.5 hrs at 4 degree C with TEAD4 followed by fluorescent labelled YAP1 addition by fluorescence polarization assay; in short: as §4
[19] = target: T4, Transcriptional coactivator YAP1/Transcriptional enhancer factor TEF-1 (Homo sapiens); test: Inhibition of TEAD1 (209 to 426 residues) (unknown origin) expressed in Escherichia coli BL21 (DE3) cells/FAM-labelled YAP1 (60 to 99 residues)(unknown origin) protein-protein interaction assessed as maximum inhibition at 50 uM preincubated for 24 hrs at 4 degree C with compound followed by fluorescent labelled YAP1 addition by fluorescence polarization assay; in short: as §1
YAP1-TEAD4 [20] = target: T1, YAP1-TEAD4; test: Covalent inhibition of GST-tagged TEAD4 (217 to 434 residues) (unknown origin) expressed in Escherichia coli BL21 (DE3) cells/FAM-labelled YAP1 (60 to 99 residues)(unknown origin) protein-protein interaction assessed as protein-compound adduct formation by measuring inhibition constant at 100 uM incubated for 0.5 to 6 hrs at 4 degree C followed by mass spectrometry analysis; in short: as §5
[21] = target: T2, YAP1-TEAD4 (Homo sapiens); test: Covalent inhibition of GST-tagged TEAD4 (217 to 434 residues) (unknown origin) expressed in Escherichia coli BL21 (DE3) cells/FAM-labelled YAP1 (60 to 99 residues)(unknown origin) protein-protein interaction assessed as protein-compound adduct formation by measuring reaction half life at 100 uM incubated for 0.5 to 6 hrs at 4 degree C followed by mass spectrometry analysis; conditions: time 0.5-6 hrs; in short: as §5
[22] = target: T4, Transcriptional coactivator YAP1/Transcriptional enhancer factor TEF-1 (Homo sapiens); test: as §7; in short: as §1
[23] = target: T3, TEAD2-YAP1 (Homo sapiens); test: as §6; in short: as §1

Compound | IC50 (YAP1-TEAD4 [1]) [µM] | Imax [2] [%] | inhibition (S2) | percent protein-compound adduct formation [4] [%] | inhibition (Homo sapiens [5]) | IC50 (YAP1-TEAD4 [6]) [µM] | IC50 (YAP1-TEAD4 [7]) [µM] | Imax [8] [%] | Imax [9] [%] | Ratio [10] [M⁻¹ s⁻¹] | IC50 (TEAD2-YAP1) [µM] | inhibition [12] | inhibition [13] | inhibition (Homo sapiens [14]) | IC50 [15] [µM] | other results
COc1ccccc1CN(C(=O)CCl)C(C(=O)NC1CCCCC1)c1ccncc1 (stereo not given) | 20.7 | 100 | inactive | – | – | – | – | – | – | – | – | – | – | – | – | IC50 [3]: 27.9 µM
CCOc1ccc(S(=O)(=O)N2CCN(C(=O)CCl)CC2)cc1 | 11.1 | 44 | inactive | 100 | inactive | 56.3 | 19.4 | 45 | 45 | 2.4 | 46.5 | inactive | Active | – | – | Imax [11]: 14%
O=C(CCl)NCCSc1ccc(Cl)cc1 | 1.4 | 35 | – | – | – | – | – | – | – | 1.6 | 86.7 | inactive | Active | inactive | 182 | –
COc1ccc(CN(C(=O)CCl)C(C(=O)NC2CCCCC2)c2cccs2)cc1 (stereo not given) | 13 | 67 | inactive | 12 | inactive | – | – | – | – | – | – | – | – | inactive | – | percent second protein-compound adduct [16]: 20%; percent protein-compound adduct formation [17]: 30%
NC(=O)c1oc2ccccc2c1NC(=O)CCl | 0.9 | 35 | – | – | – | – | – | – | – | 0.3 | 254 | inactive | 100% | inactive | 3 | IC50 (YAP1-TEAD4 [18]): 40 µM; Imax [19]: 31%
O=C(Nc1ccccc1)C1CCN(C(=O)CCl)CC1 | 22.8 | 41 | inactive | 100 | inactive | 38.1 | 4.7 | 33 | 33 | 28.1 | – | inactive | Active | – | – | Ki (YAP1-TEAD4 [20]): 94 µM; T1/2 [21]: 6 min; inhibition [22]: inactive; inhibition [23]: inactive
